Laboratory results reported in ChEMBL document CHEMBL1128719, “The synthesis, structure-activity, and structure-side effect relationships of a series of 8-alkoxy- and 5-amino-8-alkoxyquinolone antibacterial agents” (J Med Chem, 1995).
In brackets after ≈: the same amount, converted by molar mass.

Tests used:
[1] = species on record: Mus musculus; assay: (§1) Phototoxic skin reaction in depilated female CD-1 mice; format: toxicity, organism-based; details: in vivo
Outline: (§2)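 Female CD-1 mice, depilated, given a single oral or subcutaneous dose. UVA (320–400 nm) exposure for 3 h, starting 1 h post-dose. Initial doses were 30, 100 and 300 mg/kg. PTD50 (dose giving phototoxic skin reaction in 50% of mice) derived by probit method. First day of positive reaction and no-effect dose taken from raw data.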

[2] = system: Clostridium perfringens; assay: In vitro antibacterial activity against Clostridium perfringens CP 3-1; format: functional
[3] = system: Peptoniphilus asaccharolyticus; assay: In vitro antibacterial activity was tested for Pepto asac PA 3-1; format: functional
Outline: (§3)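 Microtitration (microdilution) MIC determination in μg/mL against a panel of Gram-positive, Gram-negative and anaerobic organisms. Values come from duplicate or triplicate experiments and are stated accurate to ±50%.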

[4] = system: Clostridioides difficile; assay: In vitro antibacterial activity was tested for Clostridium diff CD1-1; format: functional
[5] = system: Bacteroides fragilis; assay: In vitro antibacterial activity against Bacteroides fragilis BFA; format: functional; outline: as §3
[6] = species on record: Mus musculus; assay: Phototoxic skin reaction in depilated female CD-1 mice.; format: functional; outline: as §2
[7] = system: Cutibacterium acnes; assay: In vitro antibacterial activity was tested for Propion acnes PA5-1; format: functional; outline: as §3
[8] = system: V79; assay: (§4) Clonogenic cytotoxicity against Chinese hamster V-79 cells; format: functional, cell-based; details: Cricetulus griseus
[9] = system: Streptococcus pneumoniae; assay: In vitro antibacterial activity was tested for Streptococcus pneumoniae SV-1; format: functional; outline: as §3
[10] = system: Klebsiella pneumoniae; assay: In vitro antibacterial activity was tested for Klebsiella pneumoniae MGH-2; format: functional; outline: as §3
[11] = system: Providencia rettgeri; assay: In vitro antibacterial activity was tested for Providencia rettgeri H1771; format: functional; outline: as §3
[12] = system: Enterococcus faecalis; assay: In vitro antibacterial activity was tested for Streptococcus faecalis MGH-2; format: functional; outline: as §3
[13] = system: Escherichia coli; assay: In vitro antibacterial activity was tested for Escherichia coli Vogel; format: functional; outline: as §3
[14] = system: Staphylococcus aureus; assay: In vitro antibacterial activity was tested for Staphylococcus aureus H228; format: functional; outline: as §3
[15] = system: Streptococcus pyogenes; assay: In vitro antibacterial activity was tested for Streptococcus pyogenes C203; format: functional; outline: as §3
[16] = system: V79; assay: as §4; format: functional, cell-based; details: Cricetulus griseus; remark: listed apart in the source
Outline: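 Chinese hamster V-79 cells grown overnight, then exposed to drug 3 h at 37 °C; drug medium replaced with fresh medium, cells incubated 5 days and scored for colony formation. IC50 (μg/mL) taken as concentration inhibiting colony formation by 50% versus control.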

[17] = system: Pseudomonas aeruginosa; assay: In vitro antibacterial activity was tested for Pseudomonas aeruginosa UI-18; format: functional; outline: as §3
[18] = system: Escherichia coli; assay: In vitro antibacterial activity was tested for Escherichia coli H560; format: functional; outline: as §3
[19] = system: Enterobacter cloacae; assay: In vitro antibacterial activity was tested for Enterobacter cloacae HA2646; format: functional
[20] = system: Staphylococcus aureus; assay: In vitro antibacterial activity was tested for Staphylococcus aureus UC-76; format: functional; outline: as §3
[21] = species on record: Mus musculus; assay: as §1; format: functional; outline: as §2

Row | SMILES | PTD50 [1] | MIC [2] | MIC [3] | MIC [4] | MIC [5] | No effect dose [6] | MIC [7] | MIC [9] | MIC [10] | MIC [11] | MIC [12] | MIC [13] | MIC [14] | MIC [15] | MIC [17] | MIC [18] | MIC [19] | MIC [20] | also measured
1 | NC1CCCN(c2c(F)cc3c(=O)c(C(=O)O)cn(C4CC4)c3c2F)C1 (stereo unspecified) | 55 mg | 0.2 µg/mL (≈ 0.55 µM) | 1.6 µg/mL (≈ 4.4 µM) | 1.6 µg/mL (≈ 4.4 µM) | 1.6 µg/mL (≈ 4.4 µM) | 30 mg | 0.4 µg/mL (≈ 1.1 µM) |  |  |  |  |  |  |  |  |  |  |  | 
2 | CC1(CN)CCN(c2c(F)cc3c(=O)c(C(=O)O)cn(C4CC4)c3c2Cl)C1 (stereo unspecified) | < 30 mg | 0.05 µg/mL (≈ 0.127 µM) | 0.2 µg/mL (≈ 0.508 µM) | 0.2 µg/mL (≈ 0.508 µM) | 0.05 µg/mL (≈ 0.127 µM) | <30 mg | 0.2 µg/mL (≈ 0.508 µM) |  |  |  |  |  |  |  |  |  |  |  | IC50 [8]: 8.6 µg/mL (≈ 21.8 µM)
3 | NCC1CCCN(c2nc3c(cc2F)c(=O)c(C(=O)O)cn3C2CC2)C1 (stereo unspecified) |  |  |  |  |  |  |  | 0.2 µg/mL (≈ 0.555 µM) | 0.8 µg/mL (≈ 2.22 µM) | 1.6 µg/mL (≈ 4.44 µM) | 0.4 µg/mL (≈ 1.11 µM) | 0.4 µg/mL (≈ 1.11 µM) | 1.6 µg/mL (≈ 4.44 µM) | 0.2 µg/mL (≈ 0.555 µM) | 6.3 µg/mL (≈ 17.5 µM) | 0.4 µg/mL (≈ 1.11 µM) | 0.4 µg/mL (≈ 1.11 µM) | 0.2 µg/mL (≈ 0.555 µM) | IC50 [16]: 290 µg/mL (≈ 805 µM)
4 | COc1c(N2CCCC(N)C2)c(F)c(N)c2c(=O)c(C(=O)O)cn(C3CC3)c12 (stereo unspecified) | > 100 mg | 0.2 µg/mL (≈ 0.512 µM) | 0.8 µg/mL (≈ 2.05 µM) | 1.6 µg/mL (≈ 4.1 µM) | 1.6 µg/mL (≈ 4.1 µM) | 100 mg | 0.4 µg/mL (≈ 1.02 µM) | 0.006 µg/mL (≈ 0.0154 µM) | 0.2 µg/mL (≈ 0.512 µM) | 0.4 µg/mL (≈ 1.02 µM) | 0.05 µg/mL (≈ 0.128 µM) | 0.1 µg/mL (≈ 0.256 µM) | 0.025 µg/mL (≈ 0.064 µM) | 0.013 µg/mL (≈ 0.0333 µM) | 1.6 µg/mL (≈ 4.1 µM) | 0.05 µg/mL (≈ 0.128 µM) | 0.1 µg/mL (≈ 0.256 µM) | 0.006 µg/mL (≈ 0.0154 µM) | IC50 [8]: 290 µg/mL (≈ 743 µM)
5 | NC1CCN(c2cc3c(cc2F)c(=O)c(C(=O)O)cn3C2CC2)C1 (stereo unspecified) | > 300 mg | 0.1 µg/mL (≈ 0.302 µM) | 1.6 µg/mL (≈ 4.83 µM) | 12.5 µg/mL (≈ 37.7 µM) | 1.6 µg/mL (≈ 4.83 µM) |  | 1.6 µg/mL (≈ 4.83 µM) | 0.1 µg/mL (≈ 0.302 µM) | 0.1 µg/mL (≈ 0.302 µM) | 0.1 µg/mL (≈ 0.302 µM) | 0.05 µg/mL (≈ 0.151 µM) | 0.025 µg/mL (≈ 0.0754 µM) | 0.025 µg/mL (≈ 0.0754 µM) | 0.006 µg/mL (≈ 0.0181 µM) | 0.1 µg/mL (≈ 0.302 µM) | 0.05 µg/mL (≈ 0.151 µM) | 0.025 µg/mL (≈ 0.0754 µM) | 0.1 µg/mL (≈ 0.302 µM) | No effect dose [21]: 300 mg
6 | Nc1c(F)c(N2CCC(N)C2)c(F)c2c1c(=O)c(C(=O)O)cn2C1CC1 (stereo unspecified) | 52 mg |  |  |  |  |  |  | 0.006 µg/mL (≈ 0.0165 µM) | 0.006 µg/mL (≈ 0.0165 µM) | 0.025 µg/mL (≈ 0.0686 µM) | 0.025 µg/mL (≈ 0.0686 µM) | 0.006 µg/mL (≈ 0.0165 µM) | 0.013 µg/mL (≈ 0.0357 µM) | 0.025 µg/mL (≈ 0.0686 µM) | 0.05 µg/mL (≈ 0.137 µM) | 0.003 µg/mL (≈ 0.00823 µM) | 0.006 µg/mL (≈ 0.0165 µM) | 0.006 µg/mL (≈ 0.0165 µM) | No effect dose [21]: 30 mg
7 | COc1c(N2CC(C)NC(C)C2)c(F)cc2c(=O)c(C(=O)O)cn(C3CC3)c12 (stereo unspecified) | > 100 mg | 0.4 µg/mL (≈ 1.03 µM) | 0.8 µg/mL (≈ 2.05 µM) | 3.1 µg/mL (≈ 7.96 µM) | 0.8 µg/mL (≈ 2.05 µM) |  | 0.4 µg/mL (≈ 1.03 µM) | 0.1 µg/mL (≈ 0.257 µM) | 0.2 µg/mL (≈ 0.514 µM) | 0.8 µg/mL (≈ 2.05 µM) | 0.2 µg/mL (≈ 0.514 µM) | 0.1 µg/mL (≈ 0.257 µM) | 0.1 µg/mL (≈ 0.257 µM) | 0.1 µg/mL (≈ 0.257 µM) | 3.1 µg/mL (≈ 7.96 µM) | 0.05 µg/mL (≈ 0.128 µM) | 0.1 µg/mL (≈ 0.257 µM) | 0.05 µg/mL (≈ 0.128 µM) | No effect dose [21]: 100 mg
8 | NCC1CCCN(c2c(F)c(N)c3c(=O)c(C(=O)O)cn(C4CC4)c3c2F)C1 (stereo unspecified) |  |  |  |  |  |  |  | 0.003 µg/mL (≈ 0.00765 µM) | 0.1 µg/mL (≈ 0.255 µM) | 0.2 µg/mL (≈ 0.51 µM) | 0.013 µg/mL (≈ 0.0331 µM) | 0.05 µg/mL (≈ 0.127 µM) | 0.025 µg/mL (≈ 0.0637 µM) | 0.13 µg/mL (≈ 0.331 µM) | 0.8 µg/mL (≈ 2.04 µM) | 0.025 µg/mL (≈ 0.0637 µM) | 0.05 µg/mL (≈ 0.127 µM) | 0.003 µg/mL (≈ 0.00765 µM) | IC50 [16]: 38 µg/mL (≈ 96.8 µM)
9 | COc1c(N2CC(C)NC(C)C2)c(F)c(N)c2c(=O)c(C(=O)O)cn(C3CC3)c12 (stereo unspecified) | > 100 mg | 0.4 µg/mL (≈ 0.989 µM) | 0.8 µg/mL (≈ 1.98 µM) | 3.1 µg/mL (≈ 7.66 µM) | 1.6 µg/mL (≈ 3.96 µM) | 100 mg | 1.6 µg/mL (≈ 3.96 µM) | 0.05 µg/mL (≈ 0.124 µM) | 0.4 µg/mL (≈ 0.989 µM) | 0.8 µg/mL (≈ 1.98 µM) | 0.2 µg/mL (≈ 0.495 µM) | 0.2 µg/mL (≈ 0.495 µM) | 0.1 µg/mL (≈ 0.247 µM) | 0.1 µg/mL (≈ 0.247 µM) | 3.1 µg/mL (≈ 7.66 µM) | 0.1 µg/mL (≈ 0.247 µM) | 0.2 µg/mL (≈ 0.495 µM) | 0.025 µg/mL (≈ 0.0618 µM) | 
10 | CCOc1c(N2CCC(C)(CN)C2)c(F)cc2c(=O)c(C(=O)O)cn(C3CC3)c12 (stereo unspecified) | > 100 mg | 0.8 µg/mL (≈ 1.98 µM) | 0.8 µg/mL (≈ 1.98 µM) | 3.1 µg/mL (≈ 7.68 µM) | 1.6 µg/mL (≈ 3.97 µM) | 100 mg | 3.1 µg/mL (≈ 7.68 µM) | 0.1 µg/mL (≈ 0.248 µM) | 0.4 µg/mL (≈ 0.991 µM) | 0.8 µg/mL (≈ 1.98 µM) | 0.1 µg/mL (≈ 0.248 µM) | 0.2 µg/mL (≈ 0.496 µM) | 0.05 µg/mL (≈ 0.124 µM) | 0.1 µg/mL (≈ 0.248 µM) | 1.6 µg/mL (≈ 3.97 µM) | 0.2 µg/mL (≈ 0.496 µM) | 0.2 µg/mL (≈ 0.496 µM) | 0.013 µg/mL (≈ 0.0322 µM) | IC50 [8]: 140 µg/mL (≈ 347 µM)
11 | CC1(CN)CCN(c2nc3c(cc2F)c(=O)c(C(=O)O)cn3C2CC2)C1 (stereo unspecified) | > 300 mg | 0.2 µg/mL (≈ 0.555 µM) | 1.6 µg/mL (≈ 4.44 µM) | 25 µg/mL (≈ 69.4 µM) | 6.3 µg/mL (≈ 17.5 µM) | 300 mg | 1.6 µg/mL (≈ 4.44 µM) |  |  |  |  |  |  |  |  |  |  |  | 
